This is an account of results in PMC6457131 (AIDS (London, England), 2019).

“Also recorded” adds a separate entry of the source.

Data set [1] relates to EcoHIV-infected mice. The settings on record: cited from earlier work.
The conditions of data set [2]: intranasal 2.4 IU; cited from earlier work.
The nature of data set [3]: Intranasal insulin pharmacokinetics in plasma, CSF and cortex. It counts as in vivo, C57BL/6 mice.
The test system of data set [4] is neuronal function and metabolism-related genes in the brain. It counts as in vivo, mice. Particulars: intranasal insulin daily for 9 days.
Data set [5] relates to MAP2 and NeuN in CA1 and CA3 regions of the hippocampus. The data set is described as follows: Hippocampal neuronal integrity by MAP2/NeuN immunofluorescence staining. It counts as in vivo, mice. The method in brief:
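Brains came from 3 mice per variable after behavioural testing. After perfusion, frozen sections were immunostained for MAP2 (dendrites) and NeuN (neuronal nuclei) and imaged by confocal microscopy. Fluorescence was quantified in hippocampal CA1 and CA3.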

Data set [6] deals with EcoHIV. The data set is described as follows: EcoHIV burdens in spleen cells and brain by quantitative PCR. The format is in vivo, mice.
Data set [7] has as its system EcoHIV-infected mice. The data set is described as follows: Radial arm water maze. The format is in vivo, C57BL/6J mice.
For data set [8], the system named is EcoHIV-infected mice. The data set is described as follows: Contextual fear conditioning. The format is in vivo. The settings on record: 129x1/SvJ mice, 1 month after infection, during intranasal insulin treatment.
Setting [9] is: intranasal 2.4 IU/mouse, uninfected mice, n = 3-8/group, observed value, ELISA.
Setting [10] is: intranasal 2.4 IU/mouse, converted with 1 μIU/ml = 0.14 pmol/l.
Setting [11] is: intranasal insulin daily for 9 days, QPCR.

For `[N-]=[N+]=CC(=O)CC[C@H](N)C(=O)O` [6-diazo-5-oxo-L-norleucine], in data set [1], the EcoHIV virus replication entry is listed as “but not virus replication” and the “murine NCI caused by EcoHIV” value is listed as “can be prevented”.

Take Human insulin: in data set [2], the “energy metabolism in mouse brain” value is on record as “increases energy metabolism in mouse brain” and the plasma glucose levels result is given as “but not plasma glucose levels”. In addition, the “cortex insulin level above baseline” value in data set [3] (for 3 h following intranasal 2.4 IU/mouse) is listed as “more than 10 fold”. In addition, in data set [3] (intranasal 2.4 IU/mouse), the “duration of therapeutic intracerebral insulin concentrations” value was 2 to 3 h; the “time by which insulin cleared to baseline, cortex” value was ≤ 6 h; the “time by which insulin cleared to baseline, plasma” value is ≤ 6 h; the “time by which insulin cleared, CSF” value is listed as ≤ 3 h. In addition, in data set [3] (setting [9]), the “Cmax, CSF” value was determined as 17 μIU/ml; the “Cmax, plasma” value was 11.7 μIU/ml; the “Tmax, CSF” value was found to be 1 h. Also, in data set [3] (setting [10]), the “Cmax, CSF” value is 2.38 pmol/L; the “Cmax, cortex” value amounted to 7.42 pM; the “Cmax, plasma” value turned out to be 1.64 pmol/L. The “half-life of insulin in cerebrospinal fluid” value in data set [3] (intranasal administration to mice) is reported as “about 2 h”. The “downmodulation of fourteen genes in brains of EcoHIV-infected mice” value in data set [4] is reported as “fully reversed”. The “NeuN staining of neuronal cell bodies in hippocampus” value in data set [5] (all conditions tested) is “remained unaltered”. Besides, the “MAP2 dendrite staining in CA1 and CA3 regions of hippocampus of infected mice” value in data set [5] (intranasal insulin daily for 9 days, three mice per variable) is on record as “levels similar to uninfected mice”. Moreover, the “peripheral virus burdens after discontinuation of insulin treatment” value in data set [6] (EcoHIV + insulin/disc group compared with untreated mice) is on record as “significantly increased”. Further, in data set [6] (setting [11]), the “HIV DNA brain levels, 3 months after infection” value is reported as “not significantly affected”; the “HIV brain burdens, 1 month after infection” value is reported as “significantly reduced”; the “HIV levels in spleen, 1 month after infection” value is “no effect”. Besides, the “RAWM visible platform latency (mobility, vision, motivation)” value in data set [7] (all mouse groups, intranasal insulin daily for 9 days) was “performed equally well”. Also, the “day of RAWM testing at which maximum effect on working memory was reached” value in data set [7] (infected mice, daily retention trial) is ≤ 5 days. Also, the “NCI in RAWM, 3 months after infection” value in data set [7] (intranasal 2.4 IU/mouse daily for 9 days, started 3 months after EcoHIV infection) is given as “completely reversed; also recorded: fully reversible”. In data set [7] (last 3-day average, compared with infected, continually treated animals), the “RAWM performance of infected animals after treatment cessation” value was “dramatically worsened”. Further, in data set [8], the “contextual freezing response time of infected mice” value was “returned the freezing response time of infected mice to that of uninfected animals”.
